The list is not random: actives were taken first. Their share in the collection is about 2.2%.
PfG6PD inh: PfG6PD (Plasmodium falciparum) enzyme inhibition | PfGluPho enzyme, NADPH resazurin-diaphorase fluorescence | inhibition, % at 20 µM | 350,000 compounds, 0.78% hits;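 active means inhibition reaching at least a set limit at 20 µM in the primary screen, cut at about 59% in these data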;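 further: 0% = DMSO wells with substrate and 100% = DMSO wells lacking glucose-6-phosphate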
HKDC1 inh: inhibitors of human hexokinase HKDC1 | Q2TB90 | recombinant HKDC1, G6PDH/diaphorase resazurin coupled fluorescence | inhibition, % at 20 µM | 340,000 compounds, 0.16% hits;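 active means inhibition above about 35% when tested at 20 µM, limit read from the data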;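 further: plate controls were DMSO wells with enzyme for no effect and DMSO wells lacking enzyme for full effect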
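Assay system: recombinant HKDC1 hexokinase; detection: coupled resazurin fluorescence, excitation 525 nm, emission 613 nm; benchmarks: DMSO-plus-enzyme-mix negative control, buffer-substituted positive control; compound dosing: single 20 µM dose; schedule: 90 min at room temperature in dark; also added: glucose plus 1 mM ATP as hexokinase substrates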
ABHD5 PLIN5 PPI: inhibitors of human ABHD5-perilipin-5 interaction; inhibition, % at 4 µM; Q00G26+Q8WTS1; 360,000 compounds, 0.78% hits; AID 602281; Split G. princeps luciferase complementation, luminescence, 4 h;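 active means inhibition above the mean inhibition across every tested compound plus 3 SD, cut at about 22% in these data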;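 further: 0% = DMSO only wells and the 100% control is not disclosed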
Target sequence (Q00G26 whole entry, looked up): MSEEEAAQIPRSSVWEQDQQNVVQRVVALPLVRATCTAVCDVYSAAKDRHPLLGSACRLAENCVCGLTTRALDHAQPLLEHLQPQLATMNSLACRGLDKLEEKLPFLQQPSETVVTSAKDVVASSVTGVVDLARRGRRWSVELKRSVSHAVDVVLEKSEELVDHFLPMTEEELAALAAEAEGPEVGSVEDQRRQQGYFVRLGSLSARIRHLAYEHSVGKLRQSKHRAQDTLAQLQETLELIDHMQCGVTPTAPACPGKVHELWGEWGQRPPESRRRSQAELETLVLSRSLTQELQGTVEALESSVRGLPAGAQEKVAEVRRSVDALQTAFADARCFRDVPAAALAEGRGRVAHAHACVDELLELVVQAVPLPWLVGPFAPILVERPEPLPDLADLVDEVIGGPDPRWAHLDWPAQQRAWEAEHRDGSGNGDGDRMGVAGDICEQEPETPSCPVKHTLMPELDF
Target sequence (Q8WTS1 whole entry, looked up): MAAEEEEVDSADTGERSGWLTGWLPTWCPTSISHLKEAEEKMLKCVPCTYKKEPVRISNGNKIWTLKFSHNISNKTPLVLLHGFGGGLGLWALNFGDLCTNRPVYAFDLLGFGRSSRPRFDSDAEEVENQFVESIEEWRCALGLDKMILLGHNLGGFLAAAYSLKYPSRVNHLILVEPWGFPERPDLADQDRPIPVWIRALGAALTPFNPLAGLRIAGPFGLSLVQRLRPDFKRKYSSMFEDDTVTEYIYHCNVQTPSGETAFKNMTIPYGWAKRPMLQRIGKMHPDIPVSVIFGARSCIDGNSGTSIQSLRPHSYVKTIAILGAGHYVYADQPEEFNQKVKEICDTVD
Exocytosis inh: lytic granule exocytosis inhibition; TALL-104 LAMP-1 surface exposure, flow cytometry; cells stimulated with thapsigargin and PMA; inhibition, % at 10 µM; 360,000 compounds, 0.66% hits;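 active means inhibition above about 55%, limit read from the data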
Granule exo CP1: blocks lytic granule exocytosis; shares compounds with Exocytosis inh; TALL-104 cells, LAMP-1 externalization, flow cytometry; stimulated with PMA plus thapsigargin; inhibition, % at 10 µM; 1,500 compounds, 11% hits; AID 651954; in the data active means inhibition above about 60%;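 further: 0% = stimulated vehicle wells and 100% = unstimulated wells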
* marks the source's active call; other numbers are inactive results; x = no result given.

SMILES | PfG6PD inh | HKDC1 inh | ABHD5 PLIN5 PPI | Exocytosis inh | Granule exo CP1
CCOc1ccc(S(=O)(=O)n2cc(-c3ccccc3)c(N)n2)cc1 | 0.1 | -8.7 | -8.3 | 66.9* | -7.5
c1ccc(CN2CCCC3(CCCN(Cc4nc(COc5ccccc5)no4)C3)C2)cc1 (stereo not given) | 13.1 | 1.8 | -5.3 | 59.5* | -3.5
Cc1ccccc1C(=O)NN1C(=O)CSC1=S | -15.3 | -0.4 | -0.4 | -1.9 | x
CCN(Cc1cccc(OC)c1)CC1CCCN(CCc2cccc(OC)c2)C1 (stereo not given) | -1.3 | 4.5 | 2.1 | 70.8* | -12.9
Clc1ccc(C2Nc3cccc4cccc(c34)N2)cc1 | 31.6 | 12.2 | -6.3 | 16.2 | x
CNC(=O)c1cc2cccc(OC)c2oc1=O | -4.0 | -1.7 | -2.3 | 5.2 | x
CCc1cc(=O)oc2cc(OCC=C(C)C)ccc12 | -1.4 | -3.4 | -2.1 | 2.6 | x
Cc1ccc(C)c(N2C(=O)C3C4C=CC(CC4)C3C2=O)c1 (stereo not given) | -9.5 | -0.7 | -0.1 | -2.3 | x
COc1cc(-c2nnc(-c3cc(OC)c(OC)c(OC)c3)o2)cc(OC)c1OC | 9.6 | -5.5 | 1.6 | -1.8 | x
c1ccc2c(NCCc3c[nH]c4ccccc34)c3ccccc3nc2c1 | 11.6 | -0.4 | 11.3 | 71.8* | -5.3
COc1ccccc1N1CCN(CC(=O)Nc2c(C)n(C)n(-c3ccccc3)c2=O)CC1 | -5.2 | -9.5 | 4.1 | -1.1 | x
CCN1C(=O)N[C@@H](c2cccc(C(F)(F)F)c2)[C@@H](C(=O)OC)[C@H]1C | -7.3 | -5.4 | -1.9 | 101.1* | -12.2
COc1ccc(CCNCc2cc(C)n(-c3ccc(OC)cc3)c2C)cc1 | 5.7 | -1.4 | -8.2 | 61.1* | 1.4
CC1(C)Oc2ccc(C(=O)NC3CCCCC3)cc2N(CC#N)C1=O | 11.6 | -4.9 | -5.1 | 7.3 | x
CCC(Oc1ccccc1)C(=O)NCCCN1CCOCC1 (stereo not given) | -2.1 | -5.7 | 1.4 | -4.3 | x
CCCCC[C@@H](C)N1C[C@H](COCc2ccccc2)Oc2cc(N3CC[C@@H](N(C)C)C3)ccc2S1(=O)=O | x | x | 8.0 | 74.4* | 72.0*
CC(OC(=O)C1=COCCO1)C(=O)NC(C)c1ccc(Cl)cc1Cl (stereo not given) | -5.2 | -0.8 | 3.1 | 0.7 | x
COc1cccc(N2CCN(c3ncnc4c3[nH]c3ccc(F)cc34)CC2C)c1 (stereo not given) | 14.0 | 0.1 | -0.9 | 98.5* | 103.6*
Cc1ccc(NC(=O)CSc2nccn2C)cc1S(=O)(=O)N1CCOCC1 | -0.8 | -9.6 | 3.1 | -0.5 | x
CCc1nc2ccc(C(=O)Nc3cc(-c4ccccc4)ccc3OC)cn2c1N(CCN(C)C)CC1CC1 | x | x | 7.6 | 59.5* | 48.9
Cc1cc(C)c[n+](-c2[nH]c(=O)sc2/C=N/N=C(\[O-])c2cccnc2)c1 | 1.7 | -1.3 | -0.3 | -2.0 | x
Cc1ccc(-c2cc(C(=O)Nc3ccccc3C)c3ccccc3n2)o1 | 56.7 | 2.4 | 13.7 | 82.5* | -4.9
Clc1ccc(OCCCNCc2ccccc2)c2ccccc12 | 2.2 | 1.7 | 9.5 | 99.4* | 6.4
O=C1C(=O)N(Cc2cccs2)c2ccccc21 | -1.4 | 10.3 | 3.7 | 62.2* | -2.3
CN(c1ccccc1)S(=O)(=O)c1cccc(C(=O)NCCc2c[nH]c3ccccc23)c1 | 3.7 | -3.9 | 4.0 | 65.7* | 86.0*
SMILES | PfG6PD inh | HKDC1 inh | ABHD5 PLIN5 PPI | Exocytosis inh | Granule exo CP1
Cc1ccc(C(=O)Cn2c(=N)n(N)c3ccccc32)cc1 | 4.8 | -7.1 | -0.4 | -5.1 | x
COC(=O)C[C@@H]1C=C[C@H](NC(=O)Nc2cc(F)ccc2F)[C@@H](CO)O1 | x | x | 1.5 | -1.0 | x
Cc1ccc2cc3c(N)c(C(=O)N4CCOCC4)sc3nc2c1 | 31.3 | 3.3 | -1.7 | -6.1 | x
Cc1ccc(C)c2[nH]c(=O)c(CCNC(=O)c3cc4ccccc4o3)cc12 | 10.0 | 2.2 | 5.3 | 5.3 | x
Cc1ccc(-c2cc(C(=O)Nc3cccc(S(=O)(=O)N(C)C)c3)c3ccccc3n2)o1 | 52.1 | 4.7 | 18.3 | 66.1* | -11.7
COc1ccc(N2C(=O)CC(Sc3n[nH]c(-c4ccccc4)n3)C2=O)cc1 (stereo not given) | 11.6 | 1.0 | 7.2 | 87.6* | 84.7*
CCc1ccc(NC(=O)CSCCO)cc1 | 11.0 | -2.3 | 3.7 | 85.2* | -12.5
COC(=O)c1c(NC(=O)C2CC2)sc(C(=O)Nc2ccccc2)c1C | 6.5 | -3.8 | 0.5 | 74.7* | -13.7

Compound activity (PubChem BioAssay)
